Among the data in ChEMBL document CHEMBL1150169, “Fatty acid synthase inhibitors from plants: isolation, structure elucidation, and SAR studies” (J Nat Prod, 2002) are IC50 values, retold here.

One assay has as its system Candida albicans. Briefly: Antifungal activity against Candida albicans ATCC 90028. In kind it is functional, organism-based.
The nature of assay [1]: Inhibition of Saccharomyces cerevisiae fatty acid synthase. The gist of the method:
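Yeast FAS semipurified by 50% ammonium sulfate precipitation of lysate (pH 6.6 phosphate, EDTA, DTT, protease inhibitors), dialyzed, and diluted to 250 mOD/min/mL. Samples preincubated with enzyme 30 min at room temperature, then mixed 1:1 with mix of 1 mM malonyl CoA and NADPH, 40 µM acetyl CoA, and 2 mM DTT. A340 read kinetically; rate over initial 2 min. IC50 from dose-response curves.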

The subject of another assay is Cryptococcus neoformans. Briefly: Antifungal activity against Cryptococcus neoformans ATCC 90113. Type of assay: functional, organism-based.

In brackets after ≈: the same amount, converted by molar mass.

Take `O=C1c2c(O)cc(O)cc2OC1(O)Cc1cc(O)c(O)c(O)c1` (configuration not stated) [AMARANOL A]: the half-inhibitory concentration (IC50) (in the assay on Candida albicans; in assay [1]; in the assay with Cryptococcus neoformans) was > 50 µg/mL throughout.
In the case of `CC1(C)CC[C@]2(C(=O)O)CC[C@]3(C)C(=CC[C@@H]4[C@@]5(C)C[C@@H](O)[C@H](O)[C@@](C)(CO)[C@@H]5CC[C@]43C)[C@@H]2C1` [ARJUNOLIC ACID], the values for the 50% inhibitory concentration (IC50) (in the assay with Candida albicans; in assay [1]; with Cryptococcus neoformans) were > 50 µg/mL, 27.5 µg/mL (≈ 56.3 µM) and 20 µg/mL (≈ 40.9 µM), respectively.
Taken in the same sequence, the figures for `O=Cc1cc(-c2coc3cc(O)cc(O)c3c2=O)ccc1O` were > 50 µg/mL, 2.3 µg/mL (≈ 7.71 µM) and > 50 µg/mL.
As to `O=C1c2c(O)cc(O)cc2OC(c2ccc(O)cc2O)C1O` (configuration not stated), the IC50 (in the assay with Candida albicans; in assay [1]; in the assay on Cryptococcus neoformans) was > 50 µg/mL throughout.
With `O=C(O)[C@H]1O[C@@H](Oc2cc3oc(-c4ccccc4)cc(=O)c3c(O)c2O)[C@H](O)[C@@H](O)[C@@H]1O` [BAICALIN], the IC50 (in the assay on Candida albicans; in assay [1]; in the assay with Cryptococcus neoformans) was > 50 µg/mL each time.
On to `C[C@@H]1O[C@@H](OC[C@H]2O[C@@H](Oc3c(-c4ccc(O)c(O)c4)oc4cc(O)cc(O)c4c3=O)[C@H](O)[C@@H](O)[C@@H]2O)[C@H](O)[C@H](O)[C@H]1O` [RUTIN], for which the concentration for half-maximal inhibition (IC50) in the assay with Candida albicans was > 50 µg/mL; in assay [1], > 50 µg/mL; in the assay with Cryptococcus neoformans, 30 µg/mL (≈ 49.1 µM).
On to `O=c1cc(-c2ccccc2)oc2c(Br)cc(Br)cc12`, for which the 50% inhibitory concentration (IC50) (with Candida albicans; in assay [1]; with Cryptococcus neoformans) was > 50 µg/mL each time.
In the case of `O=c1oc2c(O)c(O)cc3c(=O)oc4c(O)c(O)cc1c4c23` [ELLAGIC ACID], the IC50 is > 50 µg/mL in the assay on Candida albicans, 20 µg/mL (≈ 66.2 µM) in assay [1] and 5.5 µg/mL (≈ 18.2 µM) with Cryptococcus neoformans.
Taken in the same sequence, the figures for `COc1cc2c(=O)oc3c(OC)c(O[C@@H]4O[C@H](CO)[C@@H](O)[C@H](O)[C@H]4O)cc4c(=O)oc(c1OC)c2c34` were > 50 µg/mL, > 50 µg/mL and > 50 µg/mL.
As for `O=C1CC(c2ccccc2)Oc2ccccc21` (configuration not stated) [FLAVANONE], the half-inhibitory concentration (IC50) (with Candida albicans; in assay [1]; with Cryptococcus neoformans) was > 50 µg/mL throughout.
`O=c1c(O)c(-c2ccc(O)c(O)c2)oc2cc(O)ccc12` [FISETIN]: the half-maximal inhibitory concentration (IC50) (with Candida albicans; in assay [1]; with Cryptococcus neoformans) was > 50 µg/mL throughout.
As to `O=c1c(-c2ccc(O)cc2)coc2cc(O)c(O)cc12`, the figures for the IC50 (in the assay on Candida albicans; in assay [1]; with Cryptococcus neoformans) were > 50 µg/mL, 50 µg/mL (≈ 185 µM) and > 50 µg/mL, respectively.
In the case of `O=c1cc(-c2ccc(Cl)cc2)oc2c(Br)cc(Br)cc12`, the IC50 (in the assay on Candida albicans; in assay [1]; in the assay with Cryptococcus neoformans) was > 50 µg/mL in each case.
Consider `O=c1c(O)c(-c2ccccc2)oc2cc(O)cc(O)c12` [GALANGIN], for which the concentration for half-maximal inhibition (IC50) (with Candida albicans; in assay [1]; with Cryptococcus neoformans) was > 50 µg/mL each time.
As for `CC1(C)C=Cc2c(cc3occ(-c4ccc(O)cc4)c(=O)c3c2O)O1` [ALPINUMISOFLAVONE], the IC50 (in the assay with Candida albicans; in assay [1]; with Cryptococcus neoformans) was > 50 µg/mL in each case.
As to `C[C@@H]1O[C@@H](Oc2cc3c(=O)oc4c(O)c(O)cc5c(=O)oc(c2O)c3c45)[C@H](O)[C@H](O)[C@H]1O` [ESCHWEILENOL C], the results for the IC50 (with Candida albicans; in assay [1]; in the assay on Cryptococcus neoformans) were > 50 µg/mL, 7.5 µg/mL (≈ 16.7 µM) and > 50 µg/mL, respectively.
`C=C(C)C(O)Cc1cc(-c2coc3cc(O)cc(O)c3c2=O)ccc1O` (configuration not stated): the half-maximal inhibitory concentration (IC50) (with Candida albicans; in assay [1]; in the assay on Cryptococcus neoformans) was > 50 µg/mL in each case.
For the compound `O=c1cc(-c2ccccc2)oc2cc(O)c(O)c(O)c12` [BAICALEIN], the 50% inhibitory concentration (IC50) in the assay with Candida albicans was 6 µg/mL (≈ 22.2 µM); in assay [1], 25 µg/mL (≈ 92.5 µM); in the assay on Cryptococcus neoformans it was > 50 µg/mL.
Taken in the same sequence, the figures for `COc1cc(-c2cc(=O)c3c(O)c(OC)c(OC)c(OC)c3o2)cc(OC)c1OC` [GARDENIN] were > 50 µg/mL, > 50 µg/mL and > 50 µg/mL.
For `COc1ccc(-c2coc3cc(O)cc(O)c3c2=O)cc1` [BIOCHANIN], in that order: > 50 µg/mL, > 50 µg/mL and > 50 µg/mL.
For `Cc1c(-c2ccccc2)oc2c(C(=O)O)cccc2c1=O`, in that order: > 50 µg/mL, > 50 µg/mL and > 50 µg/mL.
With `CC1(C)CC[C@]2(C(=O)O)CC[C@]3(C)C(=CC[C@@H]4[C@@]5(C)C[C@@H](O)[C@H](O)[C@@](C)(CO)[C@@H]5[C@H](O)C[C@]43C)[C@@H]2C1` [TERMINOLIC ACID], the IC50 (in the assay with Candida albicans; in assay [1]; in the assay on Cryptococcus neoformans) was > 50 µg/mL each time.
On to `COc1c(O[C@@H]2O[C@H](CO)[C@@H](O)[C@H](O)[C@H]2O)cc2c(=O)oc3c4c(cc5c(=O)oc1c2c35)OCO4` [NYSSOSIDE], for which the IC50 (in the assay on Candida albicans; in assay [1]; in the assay on Cryptococcus neoformans) was > 50 µg/mL throughout.
Regarding `Cc1cc2oc(-c3ccccc3)cc(=O)c2cc1Cl`, the IC50 (in the assay with Candida albicans; in assay [1]; with Cryptococcus neoformans) was > 50 µg/mL each time.
For the compound `CC(C)=CCc1c(O)ccc(C(=O)/C=C/c2ccc(O)cc2)c1O` [ISOBAVACHALCONE], the IC50 was 2 µg/mL (≈ 6.17 µM) with Candida albicans, > 50 µg/mL in assay [1] and 45 µg/mL (≈ 139 µM) with Cryptococcus neoformans.
With `O=c1c(O)c(-c2ccc(O)cc2)oc2cc(O)cc(O)c12` [KAEMPFEROL], the IC50 in the assay with Candida albicans was > 50 µg/mL; in assay [1], 50 µg/mL (≈ 175 µM); with Cryptococcus neoformans, > 50 µg/mL.
On to `C[C@H]1[C@H](C)CC[C@]2(C(=O)O)CC[C@]3(C)C(=CC[C@@H]4[C@@]5(C)CC[C@H](O)C(C)(C)[C@@H]5CC[C@]43C)[C@H]12` [URSOLIC ACID], for which the half-maximal inhibitory concentration (IC50) in the assay on Candida albicans was > 50 µg/mL; in assay [1], 38 µg/mL (≈ 83.2 µM); in the assay on Cryptococcus neoformans it was > 50 µg/mL.
As for `COc1cc2oc(-c3ccccc3)cc(=O)c2c(OC)c1OC` [BAICALEIN TRIMETHYL ETHER], the 50% inhibitory concentration (IC50) (with Candida albicans; in assay [1]; in the assay on Cryptococcus neoformans) was > 50 µg/mL in each case.
On to `O=c1c(-c2ccc(O)cc2)coc2cc(O)cc(O)c12` [GENISTEIN], for which the concentration for half-maximal inhibition (IC50) (in the assay with Candida albicans; in assay [1]; in the assay on Cryptococcus neoformans) was > 50 µg/mL in each case.
For `C=C(C)C(O)Cc1c(O)ccc(C(=O)/C=C/c2ccc(O)cc2)c1O` (configuration not stated), the 50% inhibitory concentration (IC50) was determined as 20 µg/mL (≈ 58.8 µM) in the assay on Candida albicans, 46 µg/mL (≈ 135 µM) in assay [1] and 50 µg/mL (≈ 147 µM) with Cryptococcus neoformans.
`O=C(OC[C@H]1O[C@@H](OC(=O)c2cc(O)c(O)c(O)c2)[C@H](OC(=O)c2cc(O)c(O)c(O)c2)[C@@H](OC(=O)c2cc(O)c(O)c(O)c2)[C@@H]1OC(=O)c1cc(O)c(O)c(O)c1)c1cc(O)c(O)c(O)c1` [PENTAGALLOYL GLUCOSE]: the IC50 is > 50 µg/mL in the assay on Candida albicans, 2.8 µg/mL (≈ 2.98 µM) in assay [1] and > 50 µg/mL in the assay on Cryptococcus neoformans.
For `Oc1cc(O)c2c(c1)O[C@H](c1ccc(O)c(O)c1)[C@H](O)C2` [(-)-EPICATECHIN], the concentration for half-maximal inhibition (IC50) (with Candida albicans; in assay [1]; in the assay with Cryptococcus neoformans) was > 50 µg/mL throughout.
`O=c1c(O)c(-c2ccc(O)c(O)c2)oc2cc(O)cc(O)c12` [QUERCETIN]: the 50% inhibitory concentration (IC50) is > 50 µg/mL in the assay on Candida albicans, 12 µg/mL (≈ 39.7 µM) in assay [1] and > 50 µg/mL in the assay on Cryptococcus neoformans.
With `C/C=C/C/C=C/CCC(=O)[C@H]1O[C@H]1C(N)=O` [CERULENIN], the results for the concentration for half-maximal inhibition (IC50) (with Candida albicans; in assay [1]; in the assay with Cryptococcus neoformans) were 0.4 µg/mL (≈ 1.79 µM), 0.15 µg/mL (≈ 0.672 µM) and 0.15 µg/mL (≈ 0.672 µM), respectively.
With `CC1(C)CC[C@]2(C(=O)O[C@@H]3O[C@H](CO)[C@@H](O)[C@H](O)[C@H]3O)CC[C@]3(C)C(=CC[C@@H]4[C@@]5(C)C[C@@H](O)[C@H](O)[C@@](C)(CO)[C@@H]5[C@H](O)C[C@]43C)[C@@H]2C1` [CHEBULOSIDE II], the IC50 (with Candida albicans; in assay [1]; in the assay with Cryptococcus neoformans) was > 50 µg/mL throughout.
In the case of `Cc1ccc2oc(-c3ccc(Cl)cc3)cc(=O)c2c1`, the IC50 (in the assay on Candida albicans; in assay [1]; with Cryptococcus neoformans) was > 50 µg/mL each time.
As for `O=c1cc(-c2ccc(Cl)cc2)oc2ccc(Br)cc12`, the concentration for half-maximal inhibition (IC50) (in the assay with Candida albicans; in assay [1]; with Cryptococcus neoformans) was > 50 µg/mL throughout.
Regarding `O=c1cc(-c2ccc(O)cc2)oc2cc(O)cc(O)c12` [APIGENIN], the figures for the half-maximal inhibitory concentration (IC50) (in the assay with Candida albicans; in assay [1]; in the assay on Cryptococcus neoformans) were > 50 µg/mL, 37.5 µg/mL (≈ 139 µM) and 20 µg/mL (≈ 74 µM), respectively.
Taken in the same sequence, the figures for `O=C1C[C@@H](c2ccc(O)cc2)Oc2cc(O)cc(O)c21` [NARINGENIN] were > 50 µg/mL, > 50 µg/mL and > 50 µg/mL.
Taken in the same sequence, the figures for `CC1(C)CC[C@]2(C(=O)O)CC[C@]3(C)C(=CC[C@@H]4[C@@]5(C)C[C@@H](O)[C@H](O)[C@@](C)(COC(=O)c6cc(O)c(O)c(O)c6)[C@@H]5[C@H](O)C[C@]43C)[C@@H]2C1` were > 50 µg/mL, > 50 µg/mL and > 50 µg/mL.
For `COc1c(O)cc(CC2(O)Oc3cc(O)cc(O)c3C2=O)cc1O` (configuration not stated) [AMARONOL B], in that order: > 50 µg/mL, > 50 µg/mL and > 50 µg/mL.
Take `O=c1c(-c2ccc(O)c(O)c2)coc2cc(O)cc(O)c12` [OROBOL]: the IC50 (in the assay on Candida albicans; in assay [1]; in the assay on Cryptococcus neoformans) was > 50 µg/mL throughout.
Regarding `COc1cc(O)c2c(=O)cc(-c3ccc(O)cc3)oc2c1-c1cc(-c2cc(=O)c3c(O)cc(O)cc3o2)ccc1O` [SOTETSUFLAVONE], the concentration for half-maximal inhibition (IC50) in the assay on Candida albicans is > 50 µg/mL; in assay [1] it was 25 µg/mL (≈ 45.2 µM); with Cryptococcus neoformans it was > 50 µg/mL.
`COc1cc(O)c(C(=O)CCc2ccc(O)cc2)c(O)c1` [ASEBOGENIN]: the 50% inhibitory concentration (IC50) (in the assay with Candida albicans; in assay [1]; in the assay on Cryptococcus neoformans) was > 50 µg/mL in each case.
